# TAG inh = inhibitors of triacylglycerol accumulation. H9c2 cells, Nile Red lipid (TAG) fluorescence; cells loaded with 200 µM oleic acid. inhibition, % at 12.5 µM. 230,000 compounds, 0.66% hits. AID 651582;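 active = pattern-corrected inhibition of lipid staining of at least 50% with the nuclear-stain viability signal not falling by more than 50%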;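 also: 0% = DMSO wells and 100% = triacsin C control wells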
# NTR1 ag = NTR1 (human) agonism; NTR1-U2OS beta-arrestin-GFP spot imaging, agonist mode; P30989; AID 493036; 330,000 compounds, 0.17% hits; activation, % at 20 µM;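 active = activation at or above 40% of the spot to cytoplasm intensity ratio, with at least 20 cells analyzed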;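 also: 0% = DMSO without peptide and 100% = 100 nM NTR1 peptide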
# aDG glyco up = increases alpha dystroglycan glycosylation; Pro5-aDG cells, alpha-DG glycosylation AlphaScreen (IIH6); 0% Pro5, 100% B10-LARGE cell signal; activation, % at 10 µM; 360,000 compounds, 0.22% hits;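 active = activation of at least 8% versus controls, or a plate z-score of at least 8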;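 also: Pro5 are CHO cells carrying HIG-tagged alpha-DG that lacks glycosylation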
# MC4R barr agon = agonists of human melanocortin 4 receptor (MC4R) beta-arrestin | AID 540308 | U2OS MC4R beta-arrestin complementation, luminescence; percent of melanotan II response, DMSO zero | activation, % at 8.9 µM | 360,000 compounds, 0.98% hits | P32245;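 active = activation above a per-plate cutoff, the mean activation of sample wells on that plate plus 3 SD, cut at about 8% in these data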
# Target sequence (P32245 whole entry, looked up): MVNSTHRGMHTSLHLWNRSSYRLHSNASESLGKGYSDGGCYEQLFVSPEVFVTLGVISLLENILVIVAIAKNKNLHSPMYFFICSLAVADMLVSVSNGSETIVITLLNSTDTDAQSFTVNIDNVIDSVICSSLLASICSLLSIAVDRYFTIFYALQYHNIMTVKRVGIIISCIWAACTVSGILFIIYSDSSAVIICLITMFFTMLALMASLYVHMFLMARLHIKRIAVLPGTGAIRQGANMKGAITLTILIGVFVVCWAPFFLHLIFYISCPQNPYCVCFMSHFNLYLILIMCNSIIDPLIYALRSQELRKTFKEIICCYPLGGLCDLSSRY
# MC4R antagonist = antagonists of human melanocortin 4 receptor (MC4R) | inhibition, % at 6.5 µM | 360,000 compounds, 0.48% hits | AID 540295 | P32245 | MC4R-expressing cells, MTII-stimulated cAMP, LANCE TR-FRET;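 active = inhibition above its plate's cutoff, the mean of tested wells on that plate plus 3 SD, cut at about 29% in these data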;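 also: 0% = Melanotan II alone and 100% = Melanotan II plus saturating MCL0020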
#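 material = U2OS cells stably expressing human melanocortin 4 receptor (MC4R) | also added = Melanotan II challenge | dosing = single nominal compound dose of 6.5 µM | detection = TR-FRET with Eu-cAMP and labeled anti-cAMP, 671 nm | replication = singlicate | timing = compound 30 min, challenge 1 h, detection 1 h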
# TbMetRS inhib = blocks T. brucei methionyl-tRNA synthetase activity | AID 624268 | purified T. brucei MetRS, ATP depletion, Kinase-Glo luminescence | 360,000 compounds, 0.4% hits | inhibition, % at 11.9 µM;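 active = inhibition above a per-plate cutoff of the control wells' mean inhibition plus 3 SD, cut at about 5.5% in these data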;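 also: 0% = DMSO wells median and 100% = median of wells with control inhibitor compound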
#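 Measured by: Kinase-Glo luciferase luminescence reporting remaining unconsumed ATP. Material: purified T. brucei MetRS enzyme. Doses: 11.9 µM compound single dose, 0.9% DMSO. Medium: HEPES buffer containing pyrophosphatase, BSA, spermine, DTT. Times: 15 min preincubation, 2 h reaction, all 25 °C. Reagent: methionine, ATP and bulk E. coli tRNA.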
# MC4R barr conf = human MC4R beta-arrestin agonism confirmation | shares compounds with MC4R barr agon | U2OS MC4R beta-arrestin recruitment, luminescence; scaled DMSO 0%, Melanotan II 100% | activation, % at 8.9 µM | 2,400 compounds, 31% hits;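 active = mean activation across replicates above the hit cutoff set in the earlier primary screen, cut at about 8% in these data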
# MOR DOR agonist = counter-screen for MC4R agonists: agonists of mu-delta opioid heterodimer; U2OS PathHunter beta-arrestin, beta-gal luminescence; percent of deltorphin B response, DMSO zero; shares compounds with MC4R barr agon; AID 602194; 2,400 compounds, 5.8% hits; activation, % at 9.2 µM;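 active = mean activation across replicates exceeds the hit threshold derived in the earlier primary screen, cut at about 18% in these data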;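 also: 100% = deltorphin B at 0.9 µM final and 0% = DMSO alone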
# Numbers without * were called inactive; / = not tested or not shown. The list is not random: actives were taken first. Their share in the collection is about 2.4%.
SMILES,TAG inh,NTR1 ag,aDG glyco up,MC4R barr agon,MC4R antagonist,TbMetRS inhib,MC4R barr conf,MOR DOR agonist
Nc1nc(Nc2cccc3ccccc23)nc(C2CCCC2=O)n1 (centres undefined),/,3,/,/,/,/,/,/
N#C/C(=C\c1ccc[nH]1)C(=O)Nc1ccccc1Cl,-8,-1,0,12*,11,0,0,14
NC(CCc1ccccc1)c1csc(Nc2nncc3ccccc23)n1 (centres undefined),23,/,1,16*,4,0,12*,9
Cc1cccc(C)c1OCc1cc(C(=O)NCC2CCCCC2)no1,/,2,0,11*,-2,0,3,3
CCOC(=O)C1(C)CCN1C(=O)c1cccc(Cl)c1 (centres undefined),-6,/,0,-1,6,0,/,/
O=C(CCCCCn1c(=S)[nH]c2ccc(N3CCOCC3)cc2c1=O)NCCc1ccccc1,/,3,3,18*,4,0,0,18*
Oc1c(Cl)cc(Cl)cc1/C=N/c1nccs1,/,3,0,0,1,1,/,/
O=C1CN(C(=O)c2ccccc2F)c2ccccc2N1,/,0,0,1,8,0,/,/
Clc1ccc(Cl)c(OCCCCNCc2ccccc2)c1,-10,2,1,10*,-2,-2,16*,11
Cc1ccc(C(=O)Nc2ccc(N3CCCCC3)cc2)cc1,7,1,0,5,4,0,/,/
COc1ccc(Cn2c(SCc3ccccc3C)nc3cc(OC)c(OC)cc3c2=N)cc1,59*,31,-1,26*,14,-1,7,27*
O=C(Nc1cc(N2CCOCC2)ncn1)Nc1cccc2ccccc12,/,0,0,22*,12,-1,7,5
COc1ccc(C(=O)COC(=O)c2c(-c3ccccc3)noc2C)c(OC)c1,1,2,0,14*,7,0,0,2
COc1ccc(Cc2c(-c3cccc(Cl)c3)nc3ccc(Cl)cn23)c(C)c1,/,/,0,/,/,1,/,/
CO[C@@H]1CN(C)C(=O)c2cc(NC(=O)NC3CCCCC3)ccc2OC[C@@H](C)N(CCc2ccccc2)C[C@@H]1C,/,/,0,/,/,0,/,/
CCOC(=O)C1CCCN(C(=O)c2ccc(SC(F)(F)F)cc2)CC1 (centres undefined),8,/,0,2,1,0,/,/
CCOC(=O)C1CCCN(C(=O)c2oc3ccccc3c2C)CC1 (centres undefined),-10,/,0,-1,-2,0,/,/
COc1cc(C(O)c2nc(-c3cccc4cccnc34)cs2)ccc1F (centres undefined),12,/,0,-1,2,0,/,/
CC(=O)Nc1cc(-c2ccccc2)cn2c(-c3cccc(C(C)=O)c3)cnc12,2,/,0,21*,6,0,20*,3
CCn1c(=N)n(CC(=O)c2ccc(OC)cc2)c2ccccc21,33,0,2,1,-11,1,/,/
Cc1ccc(NC(=O)CSc2nc(-c3ccco3)cc(C(F)(F)F)n2)cc1C,/,0,0,24*,-21,-1,4,4
CCOc1ccccc1NC(=O)CSc1nnc(Cc2ccc(OC)cc2)c(=O)n1N,38,7,1,-1,4,-1,/,/
O=C(CC[C@H]1O[C@@H](n2ccc(=O)[nH]c2=O)[C@H](O)[C@@H]1O)N1CCN(Cc2cccc3ccccc23)CC1,/,/,0,/,/,0,/,/
COc1ccc(-c2nc(C(N)=O)c3[nH]c(=O)n(-c4cccc(Cl)c4)c3n2)cc1OC,23,/,1,13*,-3,0,11*,12
CC(C)n1nnnc1C1c2ccccc2C(=O)N1Cc1ccco1 (centres undefined),/,/,0,/,/,0,/,/
SMILES,TAG inh,NTR1 ag,aDG glyco up,MC4R barr agon,MC4R antagonist,TbMetRS inhib,MC4R barr conf,MOR DOR agonist
Cc1ccc(-c2cc(C(=O)OCC(=O)Nc3cc(C)on3)c3ccccc3n2)c(C)c1,2,9,0,12*,19,-1,4,6
COc1ccc(C(C(=O)NC(C)(C)C)N(Cc2ccco2)C(=O)CCC(=O)Nc2ccccn2)cc1 (centres undefined),/,1,0,-1,1,0,/,/
O=C1COc2ccc(C(=O)COC(=O)CCSc3ccc(Cl)cc3)cc2N1,5,2,0,19*,6,0,4,8
CC1(C)CC2(C)OC2C2(C1)N=NC(=Nc1ccccc1)O2 (centres undefined),/,/,0,/,/,-1,/,/
Cc1ccccc1C(=O)OC(C)C(=O)NCc1ccc2c(c1)OCO2 (centres undefined),0,0,0,-3,5,0,/,/
CC1=CC2=NC(=O)/C(=C\c3cccn3CCOc3cc(C)ccc3C)C(=N)N2O1,/,2,0,14*,5,0,1,4
NC(Cc1ccccc1)c1csc(Nc2ccc(C(F)(F)F)cn2)n1 (centres undefined),22,/,0,5,2,0,/,/
O=C(Nc1cc(Cl)ccc1Cl)c1ccc(OC(=O)c2ccco2)cc1,/,3,0,13*,-1,-1,4,7
Cc1ccc(S(=O)(=O)Nc2ccc(Nc3ccccc3)cc2)cc1,/,10,0,9.7*,9,0,1,9
CCCc1cn(CC(C)n2c(=O)c3ccccc3n2Cc2cc(C(C)C)no2)nn1 (centres undefined),/,/,0,/,/,0,/,/
CCc1nc2ccc(C(=O)NCCN3CCNC3=O)cn2c1N(C)CCC(C)C,4,/,0,0,11,0,/,/
CN(CCc1ccccc1)C(C(=O)c1ccc2c(c1)OCO2)c1nnnn1-c1ccccc1NC(=O)OC(C)(C)C (centres undefined),/,/,0,/,/,-1,/,/
C#CCOCCOCCOCCNc1nc(N2CCN(C(=O)CCCCCCCCCCNC(=O)[C@H](CO)n3cc(CCCCCN)nn3)CC2)nc(N2CCN(C(=O)CCCCCCCCCCNC(=O)[C@H](CCCN=C(N)N)n3cc(C[C@@H](C)CC)nn3)CC2)n1,/,14,/,/,/,/,/,/
Cc1cc(C)cc(OCC(=O)Nc2ccccc2C(=O)NCc2ccco2)c1,10,3,0,31*,-1,0,1,5
